Source: PubChem
An excerpt weighted towards active compounds, which were near 4.5% of everything screened.
OX1R antag-1 – blocks the human orexin 1 receptor; O43613; OX1R-expressing cells, FRET antagonist read-out; inhibition, % at 6.6 µM; actives 1.8% (n = 330,000); AID 485270; in the data active = inhibition mostly above about 38%, no sharp cut-off; inactive = mostly below about 40%
Target sequence (O43613 whole entry, looked up): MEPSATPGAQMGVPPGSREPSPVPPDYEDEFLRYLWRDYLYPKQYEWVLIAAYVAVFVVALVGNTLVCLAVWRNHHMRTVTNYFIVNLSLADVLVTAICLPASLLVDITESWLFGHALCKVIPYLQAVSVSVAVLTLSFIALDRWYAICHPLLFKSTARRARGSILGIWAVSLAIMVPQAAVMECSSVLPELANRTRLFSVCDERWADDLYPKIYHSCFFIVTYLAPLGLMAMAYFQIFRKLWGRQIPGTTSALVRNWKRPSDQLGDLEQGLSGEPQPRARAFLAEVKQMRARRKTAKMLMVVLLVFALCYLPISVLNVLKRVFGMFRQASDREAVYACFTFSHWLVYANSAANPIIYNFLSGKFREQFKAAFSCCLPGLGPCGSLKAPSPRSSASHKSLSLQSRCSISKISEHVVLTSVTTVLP
TAAR1 antagonist – antagonists of human TAAR1; actives 1.5% (n = 360,000); AID 624466; inhibition, % at 3 µM; CHO RD-HGA16 TAAR1, Fluo-8 calcium fluorescence, antagonist;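 active = inhibition above a per-plate cutoff, the mean inhibition of test compounds on that plate plus 3 SD, cut at about 49% in these data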
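Assay system: RD-HGA16 CHO cells with stable hTAAR1 and Gα16 / Reagent: EC80 β-phenethylamine stimulus / Doses: 3 µM, single point / Timing: dye loading 75 min at 37 °C, then 30 min room temperature / Measured by: Fluo-8 intracellular calcium dye fluorescence, real-time kinetic reads / Controls: vehicle wells and EC80 agonist wells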
OX1R antag-2 – blocks the human orexin 1 receptor. O43613. CHO/OX1R cells, Fluo-8 calcium fluorescence, orexin A. inhibition, % at 5 µM. actives 0.43% (n = 330,000). AID 434989;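 active = inhibition above its plate's threshold, mean inhibition of all tested compounds on the plate plus 3 SD, cut at about 37% in these data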
GPR7 antag – blocks human GPR7 receptor signaling | P48145 | GPR7-expressing cells, fluorescence antagonist assay | inhibition, % at 4.4 µM | actives 1.1% (n = 290,000) | AID 1861; in the data active = inhibition above about 16%, passing the limit was not always enough;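 also: cells stimulated with the agonist NPW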
TAAR1 agonist – agonists of human TAAR1. activation, % at 3 µM. actives 0.99% (n = 360,000). CHO RD-HGA16 TAAR1, Fluo-8 calcium fluorescence; vehicle wells 0%, saturating PEA agonist 100%. Q96RJ0;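 active = activation above the mean activation of all test compounds in the run plus 3 SD, cut at about 38% in these data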
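Benchmarks: low control DMSO, high control PEA (EC100); System: CHO RD-HGA16 cells carrying human TAAR1 plus Gα16; Detection: Fluo-8 fluorescence, 5 s baseline then 140 s kinetic read; Schedule: 17-24 h plating, Fluo-8 75 min 37 °C, 30 min RT; Read-out basis: % activation from peak over basal fluorescence ratio, DMSO-to-PEA scaled.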
CHO parental Ca – signal in parental CHO cells, OX1R antagonist counter-screen | parental CHO-K1, ATP-induced calcium, Fluo-8 fluorescence | inhibition, % at 5.6 µM | actives 0.63% (n = 330,000);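 active = inhibition above that plate's mean sample inhibition plus 3 SD, cut at about 26% in these data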
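Assay system: parental CHO cells; Read-out basis: percent inhibition of ATP-evoked calcium rise, normalized to controls; Benchmarks: ATP and no-ATP DMSO wells; Compound dosing: single nominal dose of 5.6 µM per compound; Signal: Fluo-8 calcium dye fluorescence; Also added: ATP as calcium-mobilizing challenge; Repeats: singlicate.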
GPR7 antag conf – human GPR7 antagonism, confirmation assay; actives 52% (n = 2,400); shares compounds with GPR7 antag; inhibition, % at 4.4 µM; GPR7-expressing cells, calcium fluorescence antagonist mode; in the data active = inhibition above about 24%;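 also: stimulated with the GPR7 agonist NPW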
MCHR1 antag – counter-screen for GPR7 antagonists: antagonists of human MCHR1. shares compounds with GPR7 antag. MCHR1-expressing cells, fluorescence antagonist assay. inhibition, % at 4.4 µM. actives 62% (n = 2,400). AID 2148; in the data active = inhibition above about 22%
Each line names hits and unclear results; the compound was inactive in the other large screens (follow-up assays come after a bar, where shown).

CSc1ccccc1C(=O)N(C)C(c1ccccc1)c1ccccc1	GPR7 antag 22.4 | GPR7 antag conf inactive | MCHR1 antag 61.3
C=CCOC(=O)C1=C(C)NC(SCC(=O)Nc2nccs2)=C(C#N)C1c1ccc(Cl)cc1 (stereo unspecified)	none
CC(C)C[C@H](NC(=O)c1cccs1)C(=O)N1CCC[C@H]1C(=O)NCc1ccccc1	none (no result: OX1R antag-1, OX1R antag-2, GPR7 antag, CHO parental Ca)
CCc1ccc(CNC(=O)CCC(=O)N2Cc3cccc(OC)c3Oc3ncccc32)cc1	GPR7 antag 23.4 | GPR7 antag conf inactive | MCHR1 antag inactive
CC(C(=O)N1CCc2ccccc2C1)N1C(=O)c2ccccc2C1=O (stereo unspecified)	none
CCc1ccc(Nc2n[n+](-c3ccccc3)c(-c3ccc(OCc4ccccc4)cc3)s2)cc1	GPR7 antag 68.1 | GPR7 antag conf 53.1 | MCHR1 antag 59.0
COc1ccc(C2C(Oc3ccccc3C)C(=O)N2Cc2ccc(F)cc2)cc1OC (stereo unspecified)	GPR7 antag 27.9 | GPR7 antag conf inactive | MCHR1 antag inactive
O=[N+]([O-])c1ccc2c(c1)ncn2-c1ccccc1	none
O=S1(=O)N[C@H](c2ccccc2)COc2cc(Br)ccc21	none (no result: OX1R antag-1, OX1R antag-2, GPR7 antag, CHO parental Ca)
CN1CCCCC(NC(=O)c2cccc(C(F)(F)F)c2)C1=O (stereo unspecified)	none (no result: OX1R antag-1, OX1R antag-2, GPR7 antag, CHO parental Ca)
COc1ccc(Oc2c(Cl)cnn(-c3ccc(C)cc3)c2=O)cc1	GPR7 antag 32 | GPR7 antag conf 63 | MCHR1 antag inactive
O=C(Nc1ccc(OC(F)(F)F)cc1)Nc1cccnc1	GPR7 antag 21.8 | GPR7 antag conf inactive | MCHR1 antag 29.8
COCCNC(=O)c1ccccc1NC(=O)COc1ccccc1	none
CC(C(=O)NC(=O)NC1CCCCC1)N1CCN(c2ccc(O)cc2)CC1 (stereo unspecified)	none (no result: GPR7 antag)
CCN1CCN(S(=O)(=O)c2ccc(-c3cc(C)no3)s2)CC1	none
O=C(CN1C2=NCCN2c2ccccc21)C12CC3CC(CC(C3)C1)C2	GPR7 antag 42.0 | GPR7 antag conf 40.3 | MCHR1 antag 31.6
CC(=O)c1ccc(NC(=O)NNS(=O)(=O)c2ccc([N+](=O)[O-])cc2)cc1	none
O=S1(=O)CCOC[C@H](CC2CCCCC2)N1Cc1ccccc1	none
COC(=O)c1[nH]c2c(c1C)C(=O)CC(c1ccccc1)C2 (stereo unspecified)	none
C=CCNC(=O)CN1CCC(c2nc3ccccc3[nH]2)CC1	none
COC(=O)[C@@]12C[C@@H](CC(=O)NCCC(C)C)C(=O)N(Cc3ccc4c(c3)OCO4)C1=CCC(C)(C)C2	none (no result: OX1R antag-1, OX1R antag-2, GPR7 antag, CHO parental Ca)
CN(C(=O)c1ccc(S(=O)(=O)NC2CCCC2)cc1)C1CCCCC1	GPR7 antag 29.8 | GPR7 antag conf 45.7 | MCHR1 antag 21.5
Cc1cc(=O)oc2cc(OCc3nnc(-c4ccccc4Br)o3)ccc12	GPR7 antag 31.1, TAAR1 agonist 42.6 | GPR7 antag conf inactive | MCHR1 antag 25.4
CN(CC(=O)Nc1cccc(C(F)(F)F)c1)Cc1ccccc1	GPR7 antag 26.2 | GPR7 antag conf 24.0 | MCHR1 antag 35.1
COc1ccc2cc(C(=O)NCc3ccccc3)c(=O)oc2c1	GPR7 antag 34.3 | GPR7 antag conf inactive | MCHR1 antag inactive
NS(=O)(=O)c1ccc(CNC(=S)Nc2ccc(Cl)c(Cl)c2)cc1	GPR7 antag 33.2 | GPR7 antag conf 41.2 | MCHR1 antag 40.1
CCOc1cc(CNCCO)cc(Br)c1OCc1ccc(Cl)cc1	GPR7 antag 54, TAAR1 agonist 40 | GPR7 antag conf 70 | MCHR1 antag 78
CCN(CC)S(=O)(=O)c1ccc(N2Cc3ccccc3C2=N)cc1	GPR7 antag 22 | GPR7 antag conf inactive | MCHR1 antag inactive
